One block for each molecule: values may come before it.
Key:
14-3-3σ = target: T1, 14-3-3σ (Homo sapiens, UniProt P31947); experiment: Intact MS conjugation of compound to 14-3-3σ; format: biochemical; details: 14-3-3σ : cyclohexenone : NEM 1:10:10, overnight, 10 °C, BTP buffer pH 7
T1 sequence (P31947 1-231 limits assumed): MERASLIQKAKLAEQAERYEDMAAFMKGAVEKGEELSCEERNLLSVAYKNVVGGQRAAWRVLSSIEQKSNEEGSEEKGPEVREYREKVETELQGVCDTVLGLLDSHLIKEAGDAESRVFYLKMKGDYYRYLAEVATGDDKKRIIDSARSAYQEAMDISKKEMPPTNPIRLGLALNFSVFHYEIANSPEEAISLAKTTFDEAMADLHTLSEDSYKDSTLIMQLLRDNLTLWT
How it was run: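 Recombinant full-length 14-3-3σ (8 μM) was incubated overnight with 10 eq. (80 μM) of compound, with or without peptide, in 20 mM BTP buffer at pH 7 and 10 °C. Protein species (unmodified, conjugated, crosslinked) were read from deconvoluted intact mass spectra and expressed as percentage conjugation or crosslinking.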

[1] = L-cysteine–maleimide conjugation; cited from earlier work
[2] = target: the peptide panel (mutated B-Raf peptides: +5 mutants and histidine scan); experiment: fluorescence polarisation

- conjugate formed on co-incubation of cyclohexenone and NEM (14-3-3σ): exclusively the 14-3-3σ–NEM conjugate
Molecule: CCN1C(=O)C=CC1=O [NEM, N-ethylmaleimide]

Molecule: O=C1C=CC(=O)N1 [maleimide]
- reaction rate (k2) [1]: 17.6 ± 0.9 × 10^3 M^−1 s^−1

- Kd [2]: 1.8 to 135 µM
B1: 14-3-3σ (natural protein)
chain: MERASLIQKAKLAEQAERYEDMAAFMKGAVEKGEELSCEERNLLSVAYKNVVGGQRAAWRVLSSIEQKSNEEGSEEKGPEVREYREKVETELQGVCDTVLGLLDSHLIKEAGDAESRVFYLKMKGDYYRYLAEVATGDDKKRIIDSARSAYQEAMDISKKEMPPTNPIRLGLALNFSVFHYEIANSPEEAISLAKTTFDEAMADLHTLSEDSYKDSTLIMQLLRDNLTLWT

— PMC11752056 (Chemical Science, 2025)
